# Source: PubChem BioAssay
# Only some compounds are listed: those with a hit (about 1.3% of all), similar ones and a draw of the others.
# LEDGF integ inh: blockers of LEDGF/p75-dependent integrase strand transfer – biochemical, TR-FRET, high throughput, primary screen. TR-FRET IN-LEDGF/p75 DNA integration, Eu/Cy5. HIV-1 integrase (with human LEDGF/p75). 370,000 compounds, 0.64% hits. inhibition, % at 3.7 µM;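 active means inhibition above the screen-wide mean plus 3 SD, cut at about 13% in these data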;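 further: signal is the Cy5 over europium emission ratio at 671 and 618 nm; 0% = plate median of compound wells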
# Casp6 inh: human caspase-6 inhibitors, primary screen, biochemical, VEID-R110 fluorescence, single point, set 2; P55212; AID 686996, 2013; inhibition, % at 12.5 µM; purified caspase-6, Z-VEID-R110 cleavage fluorescence; 350,000 compounds, 0.53% hits;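 active means mean inhibition across replicates at least about 35%, with every replicate also reaching that limit, limit read from the data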;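 further: 0% = median of neutral control wells and 100% = no fluorescence left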
# UCH37 inh: inhibitors of human UCH37 deubiquitinase, primary screen, biochemical, Ub-AMC cleavage, fluorescence; purified proteasome/UCH37; AID 588478, 2011; Ubiquitin carboxyl-terminal hydrolase isozyme L5 (Homo sapiens), Q9Y5K5; inhibition, % (test concentration not listed); 330,000 compounds, 0.33% hits;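 active means mean inhibition over replicate wells above about 20%, limit read from the data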;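 further: 0% = compound-free wells with enzyme and 100% = wells lacking proteasome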
#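 Schedule: 30 min plus 25 min, room temperature / Material: human UCH37 within purified proteasomes / Technique: AMC fluorescence intensity at 355/460 nm / Buffer or medium: pH 7.4 Tris-HCl (50 mM) with ovalbumin, ATP-MgCl2, DTT / Controls: wells without proteasome as full block, compound-free enzyme plus substrate as uninhibited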
# NSD2 inh: NSD2 histone methyltransferase inhibitors, primary screen, biochemical, AlphaScreen, single concentration, set 2 | Histone-lysine N-methyltransferase NSD2 (Homo sapiens), O96028 | NSD2 peptide methylation, 120 min | inhibition, % at 12.5 µM | 310,000 compounds, 0.54% hits | AID 743445, 2014; in the data active means inhibition above about 50%
# TDP2 inh: human TDP2 enzyme inhibitors, primary screen, biochemical, epi absorbance, recombinant enzyme; T5PNP hydrolysis, p-nitrophenol absorbance 415 nm; inhibition, % at 12.8 µM; 370,000 compounds, 0.34% hits; AID 720702, 2013;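 active means inhibition above the mean of all tested compounds plus 3 SD, set per campaign, cut at about 25% in these data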;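 further: 0% = DMSO with enzyme and 100% = buffer with substrate but no TDP2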
#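 Assay system: Recombinant human TDP2 | Quantity: 120 nM TDP2 per well | Incubation: 2 h at 37 °C | Signal: Epi absorbance | Evaluation: Percent inhibition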
# TDP2 confirm: human TDP2 enzyme inhibitors, retest, confirmation, biochemical, epi absorbance, recombinant enzyme; shares compounds with TDP2 inh; absorbance read-out; inhibition, % at 12.8 µM; 1,100 compounds, 22% hits; AID 743263, 2014; in the data active means inhibition above about 25%;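 further: 0% = vehicle with enzyme and 100% = no enzyme buffer only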
# IN multimer up: HIV-1 IN multimer formation enhancers, counter-screen for LEDGF/p75 integration inhibitor project, biochemical, TR-FRET. activation, % at 7.7 µM. TR-FRET HIV-1 integrase multimerization. 2,000 compounds, 17% hits. shares compounds with LEDGF integ inh; in the data active means activation above about 8.9%
# TR-FRET interf: TR-FRET optical interference artefacts, confirmation, artefact control for LEDGF/p75-dependent integration inhibitor project, biochemical, HIV-1 IN multimerization; shares compounds with LEDGF integ inh; TR-FRET optical interference counterscreen; inhibition, % at 7.7 µM; 2,000 tested, under 10 active; AID 1053135, 2014;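 active means inhibition above the mean over all tested compounds plus 3 SD, which no compound reached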;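 further: 0% = integrase with antibodies and DMSO and 100% = antibodies without integrase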
# LEDGF integ conf: inhibitors of HIV-1 IN-LEDGF/p75 DNA integration, confirmation, biochemical, TR-FRET; shares compounds with LEDGF integ inh; TR-FRET LEDGF/p75-dependent HIV-1 integration; inhibition, % at 3.7 µM; 2,000 compounds, 36% hits; AID 1053136, 2014; in the data active means inhibition above about 14%
# Alpha artifact: AlphaScreen signal interference with preloaded methylated product, dose response, artefact control for NSD2 inhibitor project, biochemical, cherry-picked samples. AID 1053174, 2014. 1,500 compounds, 9.4% hits. AlphaScreen artifact counterscreen, preloaded methylated H4 peptide. AC35, µM (top dose mostly 10 µM), for inactives: at the highest dose activity change, negative = signal loss. shares compounds with NSD2 inh; call rule not given here
# Active calls of the source: *; i = inactive; x = no result given.
SMILES,LEDGF integ inh,Casp6 inh,UCH37 inh,NSD2 inh,TDP2 inh,IN multimer up,TR-FRET interf,LEDGF integ conf,others
CC=Cc1ccc2n(c1=O)C[C@H]1[C@H](CO)[C@@H](C(=O)OC)[C@@H]2N1S(=O)(=O)c1cccc(C)c1 (mixture of isomers),x,-1,x,x,x,x,x,x,
C=CCN1C(=S)N[C@@H]2c3ccccc3O[C@@]1(C)[C@@H]2C(=O)OCC,x,-2,x,x,x,x,x,x,
O=C(COc1ccccc1)N1CCN(C/C=C/c2ccccc2)CC1,-4,x,1,-4,-9,x,x,x,
CN(C)[C@@H]1C(=O)C(C(N)=O)=C(O)[C@@]2(O)C(=O)C3=C(O)c4c(O)ccc(Cl)c4[C@@](C)(O)C3C[C@@H]12 (stereo partly specified),28*,44*,x,x,-8,14*,-69,28*,
COc1ccc(C#Cc2ccc([C@@H]3[C@@H](CO)N4CCCCN(C(=O)Cc5ccncc5)C[C@H]34)cc2)cc1,x,0,x,x,x,x,x,x,
CC12CC[C@H]3[C@@H](CCC4(O)C[C@H](O)CCC34C=NNC(=O)Cc3ccccc3)C1(O)CCC2C1=CC(=O)OC1 (stereo partly specified),x,x,4,x,x,x,x,x,
CCc1nc2ccccc2c(=O)n1-c1ccccc1OC,25*,1,1,-5,2,1,-3,-5,
Cc1cccc(N=Cc2c(O)n(-c3ccccc3C)c(=O)[nH]c2=O)c1,-2,-1,8,4,7,x,x,x,
O=C(Cc1ccccn1)N1CCCCN2[C@@H](CO)[C@@H](c3ccc(-c4ccccc4)cc3)[C@@H]2C1,x,0,x,x,x,x,x,x,
O=c1[nH]c(=O)n(Cc2ccco2)c(O)c1C=NCc1ccco1,15*,x,2,3,23,-2,9,12,
CCN1CCN(c2ccc(N)cc2)CC1,0,-76,1,57*,32*,x,x,x,TDP2 confirm=6;Alpha artifact=-7%
CC(C)c1ccc(N2C(=O)NC(=O)/C(=C/C=C/c3ccco3)C2=O)cc1,24*,x,3,43,3,3,-12,27*,
C=CCn1c(O)c(C=Nc2ccc(N(CC)CC)cc2)c(=O)[nH]c1=O,30*,x,-26,0,15,2,-9,-1,
O=C(Cc1ccccn1)N1CCCCN2[C@H](C1)[C@@H](c1ccc(C#Cc3ccccc3)cc1)[C@@H]2CO,x,-3,x,x,x,x,x,x,
O=C1NC(=O)N(c2ccccc2)C(=O)/C1=C\C=C\c1ccccc1,0,0,x,47,2,x,x,x,
COc1ccc(-c2ccc3c(c2)CN(CC(C)C)Cc2cnnn2-3)cc1,3,2,x,x,5,x,x,x,
O=C(CF)N(O)c1ccc(C=Cc2ccccc2)cc1,24*,-1,x,-5,1,0,-1,-5,
Cc1ccccc1-n1c(O)c(C=Nc2ccc(N(C)C)cc2)c(=O)[nH]c1=O,19*,x,12,3,8,5,-26,-12,
CCCCn1c(NS(=O)(=O)c2ccccc2)c(C(=O)OCC)c2nc3ccccc3nc21,31*,x,i,99*,88*,0,-1,66*,TDP2 confirm=83*;Alpha artifact=-2%
CCCCC(=O)N/N=C/c1c(O)n(Cc2ccco2)c(=O)[nH]c1=O,27*,x,4,-1,10,0,-2,2,
Cc1ccccc1S(=O)(=O)N1[C@@H]2Cn3c(ccc(-c4cccnc4)c3=O)[C@H]1[C@@H](C(=O)O)[C@@H]2CO,x,-1,x,x,x,x,x,x,
CCN(CC)c1ccc(/C=C2\C(=O)NC(=O)N(Cc3ccco3)C2=O)cc1,71*,x,5,40,2,-1,3,54*,
CCC(C)NC(=O)c1c(N)n(CCCOC)c2nc3ccccc3nc12 (stereo unspecified),39*,x,i,106*,67*,8,-25,14*,TDP2 confirm=17;Alpha artifact=10%
Cc1ccc(N2C(=O)NC(=O)/C(=C/C=C/c3ccco3)C2=O)cc1,35*,x,3,46,7,-1,5,24*,
CN(C)[C@@H]1C(=O)C(C(N)=O)=C(O)[C@@]2(O)C(=O)C3=C(O)c4c(O)cccc4[C@@](C)(O)C3[C@H](O)C12 (stereo partly specified),42*,45*,-7,x,14,15*,-53,25*,
SMILES,LEDGF integ inh,Casp6 inh,UCH37 inh,NSD2 inh,TDP2 inh,IN multimer up,TR-FRET interf,LEDGF integ conf,others
CCN(CC)c1ccc(/C=C2/C(=O)NC(=O)N(CC3CCCO3)C2=O)cc1 (stereo unspecified),-1,x,2,1,3,x,x,x,
CC(C)c1ccc(N2C(=O)CC(=O)NC2=O)cc1,-3,-1,2,12,-5,x,x,x,
COc1ccccc1-n1c(-c2ccc(C)cc2)nc2ccccc2c1=O,-2,2,-1,1,10,x,x,x,
Cc1cc(/C=C2/C(=O)NC(=O)N(Cc3ccco3)C2=O)c(C)n1-c1ccccc1O,26*,24,3,x,-11,1,-3,-3,
O=C(N/N=C/c1c(O)n(Cc2ccco2)c(=O)[nH]c1=O)c1ccccc1O,13,32,5,-6,10,x,x,x,
C=CCn1c(O)c(C=Nc2ccc(F)cc2)c(=O)[nH]c1=O,-4,-2,8,-5,8,x,x,x,
CCc1ccccc1N1C(=O)/C(=C/c2ccc(N3CCN(C)CC3)o2)C(=O)NC1=S,17*,12,16,1,-1,2,-8,14*,
CCOC(=O)c1c(N)n(CCN2CCCCC2)c2nc3ccccc3nc12,-2,-7,i,-10,5,x,x,x,
COc1ccc(-c2ccc3c(c2)CN(c2cccc(Cl)c2)Cc2cnnn2-3)cc1,73*,x,x,x,-9,-1,5,14*,
